{"source": "ChEMBL document CHEMBL3046679", "about": "“Design, synthesis, and biological activities of arylmethylamine substituted chlorotriazine and methylthiotriazine compounds” (J Agric Food Chem, 2011)", "key": {"[1]": {"tested_on": "Triticum aestivum", "test": "Phytotoxicity against Triticum aestivum (wheat) plant at 200 ppm", "assay_type": "organism-based", "details": "in vivo"}, "[2]": {"tested_on": "Phytophthora infestans", "test": "Fungicidal activity against Phytophthora infestans assessed as inhibition of mycelia growth at 200 ppm", "assay_type": "functional, organism-based"}, "[3]": {"tested_on": "Pyrenophora teres", "test": "Fungicidal activity against Pyrenophora teres assessed as inhibition of disease development in compound treated leaf pieces at 20 ppm relative to untreated control (barley-preventative)", "assay_type": "functional", "in_short": "(§1)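 Preventative leaf-piece test on host tissue (tomato, vine, wheat or barley). Formulated compound applied at 200, 60 and 20 ppm before spore inoculation. Disease scored 3–9 days after inoculation, depending on the pathogen, as percent inhibition of disease development versus untreated controls. Values are the mean across replicates.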"}, "[4]": {"tested_on": "Brassica napus", "test": "Herbicidal activity against Brassica napus (oilseed rape) at 1.5 kg/ha postemergence treatment measured after 10 days by glasshouse test", "assay_type": "functional", "details": "post-emergence, 240 h", "in_short": "(§2)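 Glasshouse pre/postemergence test, each treatment in triplicate. Above-ground fresh weight measured 10 days after treatment. Result expressed as percent inhibition versus control, from 0 (no control) to 100 (complete control); glyphosate used as positive control.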"}, "[5]": {"tested_on": "Blumeria graminis f. sp. tritici", "test": "Fungicidal activity against Blumeria graminis f. sp. tritici assessed as inhibition of disease development in compound treated leaf pieces at 20 ppm relative to untreated control (wheat-preventative)", "assay_type": "functional"}, "[6]": {"tested_on": "Uromyces viciae-fabae", "test": "Fungicidal activity against Uromyces viciae-fabae assessed as inhibition of mycelia growth at 100 ppm", "assay_type": "functional, organism-based", "in_short": "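Leaf-piece assay on bean at 100 ppm, with compound applied before spore inoculation and two replicates. Each well scored 99 for complete inhibition, 55 for partial and 0 for none; value is the mean score across replicates.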"}, "[7]": {"tested_on": "Phytophthora infestans", "test": "Fungicidal activity against Phytophthora infestans assessed as inhibition of disease development in compound treated leaf pieces at 60 ppm relative to untreated control (tomato-preventative)", "assay_type": "functional", "in_short": "as §1"}, "[8]": {"tested_on": "Puccinia triticina", "test": "Fungicidal activity against Puccinia triticina assessed as inhibition of disease development in compound treated leaf pieces at 20 ppm relative to untreated control (wheat-preventative)", "assay_type": "functional", "in_short": "as §1"}, "[9]": {"tested_on": "Alternaria solani", "test": "Fungicidal activity against Alternaria solani assessed as inhibition of disease development in compound treated leaf pieces at 20 ppm relative to untreated control (tomato-preventative)", "assay_type": "functional", "in_short": "as §1"}, "[10]": {"tested_on": "Pyrenophora teres", "test": "Fungicidal activity against Pyrenophora teres assessed as inhibition of disease development in compound treated leaf pieces at 60 ppm relative to untreated control (barley-preventative)", "assay_type": "functional", "in_short": "as §1"}, "[11]": {"tested_on": "Plasmopara viticola", "test": "Fungicidal activity against Plasmopara viticola assessed as inhibition of disease development in compound treated leaf pieces at 60 ppm relative to untreated control (grapevine-preventative)", "assay_type": "functional", "in_short": "as §1"}, "[12]": {"tested_on": "Puccinia triticina", "test": "Fungicidal activity against Puccinia triticina assessed as inhibition of disease development in compound treated leaf pieces at 20 ppm relative to untreated control (wheat-curative)", "assay_type": "functional", "in_short": "(§3)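 Curative wheat leaf-piece test against Puccinia triticina. Leaf pieces inoculated with spores first, then treated with formulated compound at 200, 60 or 20 ppm. Disease scored 3–9 days after inoculation as percent inhibition versus untreated controls. Values are the mean across replicates.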"}, "[13]": {"tested_on": "Blumeria graminis f. sp. tritici", "test": "Fungicidal activity against Blumeria graminis f. sp. tritici assessed as inhibition of disease development in compound treated leaf pieces at 200 ppm relative to untreated control (wheat-preventative)", "assay_type": "functional"}, "[14]": {"tested_on": "Phytophthora infestans", "test": "Fungicidal activity against Phytophthora infestans assessed as inhibition of disease development in compound treated leaf pieces at 20 ppm relative to untreated control (tomato-preventative)", "assay_type": "functional", "in_short": "as §1"}, "[15]": {"tested_on": "Fusarium graminearum", "test": "Fungicidal activity against Fusarium graminearum assessed as inhibition of mycelia growth at 2 ppm", "assay_type": "functional, organism-based", "in_short": "(§4)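 Mycelial growth test in 96-well plates: compound incorporated into artificial growth medium at 2 ppm, two replicates per rate. Each well scored 99 for complete, 55 for partial or 0 for no inhibition. Values are the mean across replicates; azoxystrobin and prochloraz used as positive controls.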"}, "[16]": {"tested_on": "Blumeria graminis f. sp. tritici", "test": "Fungicidal activity against Blumeria graminis f. sp. tritici assessed as inhibition of disease development in compound treated leaf pieces at 60 ppm relative to untreated control (wheat-preventative)", "assay_type": "functional"}, "[17]": {"tested_on": "Echinochloa crus-galli", "test": "Herbicidal activity against Echinochloa crus-galli (barnyard grass) at 1.5 kg/ha preemergence treatment measured after 10 days by glasshouse test", "assay_type": "functional", "details": "pre-emergence, 240 h", "in_short": "as §2"}, "[18]": {"tested_on": "Plasmopara viticola", "test": "Fungicidal activity against Plasmopara viticola assessed as inhibition of disease development in compound treated leaf pieces at 20 ppm relative to untreated control (grapevine-preventative)", "assay_type": "functional", "in_short": "as §1"}, "[19]": {"tested_on": "Phytophthora infestans", "test": "Fungicidal activity against Phytophthora infestans assessed as inhibition of disease development in compound treated leaf pieces at 200 ppm relative to untreated control (tomato-preventative)", "assay_type": "functional", "in_short": "as §1"}, "[20]": {"tested_on": "Alternaria solani", "test": "Fungicidal activity against Alternaria solani assessed as inhibition of disease development in compound treated leaf pieces at 200 ppm relative to untreated control (tomato-preventative)", "assay_type": "functional", "in_short": "as §1"}, "[21]": {"tested_on": "Puccinia triticina", "test": "Fungicidal activity against Puccinia triticina assessed as inhibition of disease development in compound treated leaf pieces at 200 ppm relative to untreated control (wheat-curative)", "assay_type": "functional", "in_short": "as §3"}, "[22]": {"tested_on": "Alternaria solani", "test": "Fungicidal activity against Alternaria solani assessed as inhibition of mycelia growth at 2 ppm", "assay_type": "functional, organism-based", "in_short": "as §4"}, "[23]": {"tested_on": "Brassica napus", "test": "Herbicidal activity against Brassica napus (oilseed rape) at 1.5 kg/ha preemergence treatment measured after 10 days by glasshouse test", "assay_type": "functional", "details": "pre-emergence, 240 h", "in_short": "as §2"}, "[24]": {"tested_on": "Parastagonospora nodorum", "test": "Fungicidal activity against Phaeosphaeria nodorum assessed as inhibition of disease development in compound treated leaf pieces at 60 ppm relative to untreated control (wheat preventative)", "assay_type": "functional", "in_short": "as §1"}, "[25]": {"tested_on": "Puccinia triticina", "test": "Fungicidal activity against Puccinia triticina assessed as inhibition of disease development in compound treated leaf pieces at 200 ppm relative to untreated control (wheat-preventative)", "assay_type": "functional", "in_short": "as §1"}, "[26]": {"tested_on": "Heliothis virescens", "test": "Insecticidal activity against Lepidoptera Heliothis virescens (tobacco budworm) assessed as mortality at 1000 ppm by leaf-disk assay", "assay_type": "functional, organism-based", "in_short": "(§5)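 Leaf-disk assay at 1000 ppm, three replicates. Plates kept 5–9 days in controlled-environment cabinets. Mortality judged against untreated wells: 99 for significant mortality, 0 otherwise. Values are the mean of three; thiamethoxam and indoxacarb used as positive controls.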"}, "[27]": {"tested_on": "Echinochloa crus-galli", "test": "Herbicidal activity against Echinochloa crus-galli (barnyard grass) at 1.5 kg/ha postemergence treatment measured after 10 days by glasshouse test", "assay_type": "functional", "details": "post-emergence, 240 h", "in_short": "as §2"}, "[28]": {"tested_on": "Puccinia triticina", "test": "Fungicidal activity against Puccinia triticina assessed as inhibition of disease development in compound treated leaf pieces at 60 ppm relative to untreated control (wheat-preventative)", "assay_type": "functional", "in_short": "as §1"}, "[29]": {"tested_on": "Aphididae", "test": "Insecticidal activity against Aphididae (aphids) assessed as mortality at 1000 ppm by leaf-disk assay", "assay_type": "functional, organism-based", "in_short": "as §5"}, "[30]": {"tested_on": "Alternaria solani", "test": "Fungicidal activity against Alternaria solani assessed as inhibition of disease development in compound treated leaf pieces at 60 ppm relative to untreated control (tomato-preventative)", "assay_type": "functional", "in_short": "as §1"}, "[31]": {"tested_on": "Pythium dissimile", "test": "Fungicidal activity against Pythium dissimile assessed as inhibition of mycelia growth at 2 ppm", "assay_type": "functional, organism-based", "in_short": "as §4"}, "[32]": {"tested_on": "Puccinia triticina", "test": "Fungicidal activity against Puccinia triticina assessed as inhibition of disease development in compound treated leaf pieces at 60 ppm relative to untreated control (wheat-curative)", "assay_type": "functional", "in_short": "as §3"}, "[33]": {"tested_on": "Parastagonospora nodorum", "test": "Fungicidal activity against Phaeosphaeria nodorum assessed as inhibition of disease development in compound treated leaf pieces at 20 ppm relative to untreated control (wheat preventative)", "assay_type": "functional", "in_short": "as §1"}, "[34]": {"tested_on": "Plasmopara viticola", "test": "Fungicidal activity against Plasmopara viticola assessed as inhibition of disease development in compound treated leaf pieces at 200 ppm relative to untreated control (grapevine-preventative)", "assay_type": "functional", "in_short": "as §1"}, "[35]": {"tested_on": "Pyrenophora teres", "test": "Fungicidal activity against Pyrenophora teres assessed as inhibition of disease development in compound treated leaf pieces at 200 ppm relative to untreated control (barley-preventative)", "assay_type": "functional", "in_short": "as §1"}}, "note": "Calls of active or inactive are those of the source. The calls are words filed in the database; no cut-off is given here.", "data": [{"compound": "CSc1nc(NCc2cc(-c3ccccc3)no2)nc(NC(C)C)n1", "values": [{"measurement": "Activity", "setting": "[1]", "result": "Toxic"}, {"measurement": "inhibition", "setting": "[2]", "result": "inactive"}, {"measurement": "inhibition at 20 ppm", "setting": "[3]", "result": 0, "unit": "%"}, {"measurement": "inhibition at 1500 g/ha", "setting": "[4]", "result": 100, "unit": "%"}, {"measurement": "inhibition at 20 ppm", "setting": "[5]", "result": 0, "unit": "%"}, {"measurement": "inhibition", "setting": "[6]", "result": "Active"}, {"measurement": "inhibition at 60 ppm", "setting": "[7]", "result": 0, "unit": "%"}, {"measurement": "inhibition at 20 ppm", "setting": "[8]", "result": 0, "unit": "%"}, {"measurement": "inhibition at 20 ppm", "setting": "[9]", "result": 0, "unit": "%"}, {"measurement": "inhibition at 60 ppm", "setting": "[10]", "result": 0, "unit": "%"}, {"measurement": "inhibition at 60 ppm", "setting": "[11]", "result": 0, "unit": "%"}, {"measurement": "inhibition at 20 ppm", "setting": "[12]", "result": 70, "unit": "%"}, {"measurement": "inhibition at 200 ppm", "setting": "[13]", "result": 70, "unit": "%"}, {"measurement": "inhibition at 20 ppm", "setting": "[14]", "result": 0, "unit": "%"}, {"measurement": "inhibition", "setting": "[15]", "result": "inactive"}, {"measurement": "inhibition at 60 ppm", "setting": "[16]", "result": 70, "unit": "%"}, {"measurement": "inhibition at 1500 g/ha", "setting": "[17]", "result": 37.6, "unit": "%"}, {"measurement": "inhibition at 20 ppm", "setting": "[18]", "result": 0, "unit": "%"}, {"measurement": "inhibition at 200 ppm", "setting": "[19]", "result": 0, "unit": "%"}, {"measurement": "inhibition at 200 ppm", "setting": "[20]", "result": 0, "unit": "%"}, {"measurement": "inhibition at 200 ppm", "setting": "[21]", "result": 100, "unit": "%"}, {"measurement": "inhibition", "setting": "[22]", "result": "inactive"}, {"measurement": "inhibition at 1500 g/ha", "setting": "[23]", "result": 33.1, "unit": "%"}, {"measurement": "inhibition at 60 ppm", "setting": "[24]", "result": 70, "unit": "%"}, {"measurement": "inhibition at 200 ppm", "setting": "[25]", "result": 100, "unit": "%"}, {"measurement": "mortality", "setting": "[26]", "result": "inactive"}, {"measurement": "inhibition at 1500 g/ha", "setting": "[27]", "result": 14.3, "unit": "%"}, {"measurement": "inhibition at 60 ppm", "setting": "[28]", "result": 70, "unit": "%"}, {"measurement": "mortality", "setting": "[29]", "result": "inactive"}, {"measurement": "inhibition at 60 ppm", "setting": "[30]", "result": 0, "unit": "%"}, {"measurement": "inhibition", "setting": "[31]", "result": "inactive"}, {"measurement": "inhibition at 60 ppm", "setting": "[32]", "result": 100, "unit": "%"}, {"measurement": "inhibition at 20 ppm", "setting": "[33]", "result": 0, "unit": "%"}, {"measurement": "inhibition at 200 ppm", "setting": "[34]", "result": 0, "unit": "%"}, {"measurement": "inhibition at 200 ppm", "setting": "[35]", "result": 0, "unit": "%"}]}]}
